According to ChEMBL document CHEMBL3244270, “Nitrosoureidonucleosides” (1979):

Legend:
Format in all cases: functional
[1] = Cytotoxicity against human Hep2 cells; conditions: HEp-2, read-out: ED50 (the source's name)
Method in brief: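 H.Ep-2 cultures; ED50 taken as the concentration that holds growth of treated cells to 50% of untreated controls.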

L1210 [2] = assay: In-vivo antitumor activity against mouse L1210 cells at 100 mg/kg
Method in brief: (§1)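 Leukemia L1210 in vivo; compound given as a single dose on day 1 only, with dose in mg/kg. Read-out is life span of treated versus control animals, expressed as T/C %.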

L1210 [3] = assay: In-vivo antitumor activity against mouse L1210 cells at 200 mg/kg; method in brief: as §1
L1210 [4] = assay: Cytotoxicity against mouse L1210 cells; conditions: read-out: ED50 (the source's name)
L1210 [5] = assay: In-vivo antitumor activity against mouse L1210 cells at 25 mg/kg; method in brief: as §1

Row | Structure (SMILES) | EC50 [1] [µM] | further results
1 | CN(N=O)C(=O)NC[C@H]1O[C@@H](n2ccc(N)nc2=O)[C@H](O)[C@@H]1O | > 50 | –
2 | CNC(=O)N[C@H]1[C@@H](O)[C@H](n2cnc3c(N)nc(Cl)nc32)O[C@@H]1CO | > 50 | –
3 | CN(N=O)C(=O)N[C@H]1[C@@H](O)[C@H](n2ccc(=O)[nH]c2=O)O[C@@H]1CO | > 60 | T/C (L1210 [2]): 122%
4 | CNC(=O)N[C@H]1[C@@H](O)[C@H](n2cnc3c(N)ncnc32)O[C@@H]1CO | > 60 | –
5 | CN(N=O)C(=O)NC[C@H]1O[C@@H](n2cnc3c(N)ncnc32)[C@H](O)[C@@H]1O | 40 | T/C (L1210 [3]): 106%
6 | CN(N=O)C(=O)N[C@H]1[C@@H](O)[C@H](n2cnc3c(N)nc(Cl)nc32)O[C@@H]1CO | > 50 | –
7 | CN(N=O)C(=O)NC[C@H]1O[C@@H](n2ccc(=O)[nH]c2=O)[C@H](O)[C@@H]1O | > 50 | –
8 | CN(N=O)C(=O)N[C@H]1[C@@H](O)[C@H](n2cnc3c(N)ncnc32)O[C@@H]1CO | > 60 | T/C (L1210 [2]): 123%
9 | CNC(=O)N[C@H]1[C@@H](O)[C@H](n2ccc(N)nc2=O)O[C@@H]1CO | > 60 | –
10 | Cc1cn([C@H]2C[C@H](NC(=O)N(C)N=O)[C@@H](CO)O2)c(=O)[nH]c1=O | – | EC50 (L1210 [4]): 1 µM
11 | CNC(=O)NC[C@H]1O[C@@H](n2cnc3c(N)ncnc32)[C@H](O)[C@@H]1O | > 60 | T/C (L1210 [3]): 98%
12 | CN(N=O)C(=O)N[C@H]1[C@@H](O)[C@H](n2ccc(N)nc2=O)O[C@@H]1CO | > 50 | T/C (L1210 [5]): 110%
